Test results published in ChEMBL document CHEMBL1128732, “Synthesis and anticonvulsant activity of N-benzylpyrrolo[2,3-d]-, -pyrazolo[3,4-d]-, and -triazolo[4,5-d]pyrimidines: imidazole ring-modified analogues of 9-(2-fluorobenzyl)-6-(methylamino)-9H-purine” (J Med Chem, 1995).

How the values were obtained:
Rattus norvegicus [1] = assay: The compound was tested for anticonvulsant activity against maximal electroshock-induced seizures after intraperitoneal administration in rats; format: functional
Procedure, shortened: (§1)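 Male Wistar rats (Charles River) challenged with maximal electroshock. ED50 is the dose protecting 50% of animals against the hind limb extensor component, calculated by the Miller–Tainter method. With standard error: at least 12 animals per dose level, four doses per compound. Without standard error: three doses, six animals per point. Some compounds were given as the hydrochloride.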

Rattus norvegicus [2] = assay: The compound was tested for anticonvulsant activity against maximal electroshock-induced seizures after peroral administration in rats; format: functional; procedure, shortened: as §1
[3] = Partition coefficient (logP); format: physicochemical; settings: octanol/water
Procedure, shortened: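 Octanol–water partition measured with a carbonate-buffered aqueous phase adjusted to pH 10.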

[4] = pKa value of the compound; format: physicochemical

Compound | ED50 (Rattus norvegicus [1]) [mg/kg] | ED50 (Rattus norvegicus [1]; Rattus norvegicus, ip) [mg/kg] | ED50 (Rattus norvegicus [2]; Rattus norvegicus, po) [mg/kg] | other results
CNc1ncnc2c1ncn2Cc1ccccc1F [BW-A78U] | 1.7 | – | – | ED50 (Rattus norvegicus [2]): 2.5 mg/kg
CN(C)c1ncnc2c1ccn2Cc1ccccc1 | 15 | – | – | –
CNc1ncnc2c1cnn2Cc1ccccc1F | – | 6 | 8 | logP [3]: 1.94; pKa [4]: 4.4
Fc1ccccc1Cn1ccc2c(NC3CC3)ncnc21 | – | > 50 | – | –
O=C1NC(=O)C(c2ccccc2)(c2ccccc2)N1 [PHENYTOIN] | 10 | – | – | ED50 (Rattus norvegicus [2]): 20 mg/kg
CN(C)c1ncnc2c1ccn2Cc1ccccc1F | 11 | – | – | ED50 (Rattus norvegicus [2]): 12 mg/kg
Nc1ncnc2c1cnn2Cc1ccccc1 | – | > 25 | – | –
Nc1ncnc2c1cnn2Cc1ccccc1F | – | 8 | 14 | –
Nc1ncnc2c1nnn2Cc1ccccc1F | – | > 25 | – | –
c1ccc(Cn2ccc3c(NC4CC4)ncnc32)cc1 | – | 36 | – | –
CNc1ncnc2c1nnn2Cc1ccccc1F | – | 3 | 8 | logP [3]: 2.05; pKa [4]: 2.49
Nc1ncnc2c1ncn2Cc1ccccc1F | 4.5 | – | – | ED50 (Rattus norvegicus [2]): 12 mg/kg
CNc1ncnc2c1ccn2Cc1ccccc1F | – | 6 | 12 | logP [3]: 2.11; pKa [4]: 5.56
CNc1ncnc2c1cnn2Cc1ccccc1 | – | 7 | 15 | –
